# Columns and labels:
# Assay type in all cases: functional
# Mus musculus [1] = test: Antiinflammatory activity in mouse assessed as inhibition of xylene-induced ear edema at 40 mg/kg, po
# Summary of the method: (§1)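 Male and female Kunming mice (20–26 g) given the test substance by the oral route at 40 mg/kg. Percent inhibition was scored in the xylene-induced ear edema model (anti-inflammatory) or the acetic acid-induced writhing model (analgesic).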
# Mus musculus [2] = test: Analgesic activity in Kunming mouse assessed as inhibition of acetic acid-induced writhing response at 40 mg/kg, po; summary of the method: as §1
# Mus musculus [3] = test: Antiinflammatory activity in orally dosed mouse assessed as inhibition of xylene-induced ear edema; conditions: po
# Summary of the method: (§2)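 Male and female Kunming mice (20–26 g) dosed orally. ED50 was determined in the xylene-induced ear edema model (anti-inflammatory) or the acetic acid-induced writhing model (analgesic).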
# Mus musculus [4] = test: Analgesic activity in orally dosed Kunming mouse assessed as inhibition of acetic acid-induced writhing response; conditions: po; summary of the method: as §2
# Rattus norvegicus = test: Antiinflammatory activity in rat assessed as inhibition of carrageenan-induced paw edema
Structure (SMILES),inhibition in vivo at 40 mg/kg (Mus musculus [1]),inhibition in vivo at 40 mg/kg (Mus musculus [2]),ED50 (Mus musculus [3]),ED50 (Mus musculus [4]),ED50 (Rattus norvegicus)
CN1CCN(C(=O)c2cc(-c3ccc(F)cc3F)ccc2OC(=O)c2ccccc2)CC1,27.5%,88.3%,–,–,–
CC(=O)Oc1ccc(-c2ccc(F)cc2F)cc1C(=O)O,13.7%,0%,–,–,–
O=C(Oc1ccc(-c2ccc(F)cc2F)cc1C(=O)O)c1ccccc1,16.1%,7.97%,–,–,–
CC(=O)Oc1ccc(-c2ccc(F)cc2F)cc1C(=O)Nc1cc(C)ccc1C,22%,13.2%,–,–,–
Cc1ccccc1NC(=O)c1cc(-c2ccc(F)cc2F)ccc1OC(=O)c1ccccc1,21.4%,20.8%,–,–,–
CCN(CC)C(=O)c1cc(-c2ccc(F)cc2F)ccc1OC(=O)c1ccccc1,65.2%,0%,25.7 mg/kg,–,–
CC(=O)Oc1ccc(-c2ccc(F)cc2F)cc1C(=O)NN1CCOCC1,0%,28.5%,–,–,–
CNC(=O)c1cc(-c2ccc(F)cc2F)ccc1OC(=O)c1ccccc1,68.9%,47.5%,24.2 mg/kg,43.8 mg/kg,–
O=C(Oc1ccc(-c2ccc(F)cc2F)cc1C(=O)Nc1ccccc1)c1ccccc1,19.8%,5.57%,–,–,–
CC(=O)Oc1ccc(-c2ccc(F)cc2F)cc1C(=O)Nc1ccccc1Cl,41.4%,11.7%,–,–,–
CC(=O)Oc1ccc(-c2ccc(F)cc2F)cc1C(=O)Nc1ccc(Cl)cc1,0%,29.9%,–,–,–
CC(=O)Oc1ccc(-c2ccc(F)cc2F)cc1C(=O)Nc1ccccc1C,19.6%,12.3%,–,–,–
CC(=O)Oc1ccc(-c2ccc(F)cc2F)cc1C(=O)Nc1ccc(C)cc1,36.4%,31%,–,–,–
CC(=O)Oc1ccc(-c2ccc(F)cc2F)cc1C(=O)NCc1ccccc1,34.1%,16.6%,–,–,–
CCNC(=O)c1cc(-c2ccc(F)cc2F)ccc1OC(C)=O,5.38%,23.9%,–,–,–
CC(=O)Oc1ccc(-c2ccc(F)cc2F)cc1C(=O)NC1CCCCC1,0%,15.6%,–,–,–
CC(=O)Oc1ccc(-c2ccc(F)cc2F)cc1C(=O)Nc1ccccc1,23.2%,8.9%,–,–,–
CC(=O)Oc1ccc(-c2ccc(F)cc2F)cc1C(=O)Nc1cccc(C)c1,12.8%,19%,–,–,–
CNC(=O)c1cc(-c2ccc(F)cc2F)ccc1OC(C)=O,48.8%,29.9%,–,–,–
O=C(O)c1cc(-c2ccc(F)cc2F)ccc1O [DIFLUNISAL],39.9%,8.33%,–,–,59.6 mg/kg
